Assay results gathered from unrelated publications.
Each line is one published result; the experiments were not run side by side.
Target: Mitogen-activated protein kinase kinase kinase kinase 1 (MAP4K1, Homo sapiens, UniProt Q92918)

Compound	effect on	technique	concentration	remaining binding [%]
COc1cnc(Nc2cccc(S(N)(=O)=O)c2)nc1N1CCN(c2ccccc2)CC1	binding	competition with immobilised ligand	1 µM	88
CN(C)C(=O)Cn1cc(-c2nc([C@@](C)(c3ccc(-c4cnc(N)nc4)cc3)C3CC3)no2)cn1	cell-free assay	competition with immobilised ligand	1 µM	100
O=C(NCCCN1CCOCC1)c1ccc(Nc2nccc(-c3cc4ccccc4s3)n2)cc1	binding	competition with immobilised ligand	1 µM	85
COc1ccnn2ncc(-c3ccnc(N(C)C)n3)c12	binding		1 µM	100
CSc1cccnc1N1CCN(Cc2nc3ccccc3[nH]2)CC1	cell-free assay	competition with immobilised ligand	1 µM	100
C[C@H]1CCN(c2nccc(-c3cnn4ncccc34)n2)C1	binding		1 µM	99
CS(=O)(=O)c1cc(C2(NC(=O)c3cncc4c3cnn4-c3ccc(F)cc3)CC2)ccn1	cell-free assay	competition with immobilised ligand	1 µM	89
FC(F)(F)Oc1cccc(-c2cnc3ccc(-c4ccncc4)nn23)c1	cell-free assay	competition with immobilised ligand	5 µM	68
CCN1CCN(Cc2ccc(C(=O)Nc3ccc(C)c(Oc4ccc5c(c4)CC(=O)N5)c3)cc2C(F)(F)F)CC1	binding	competition with immobilised ligand	1 µM	90
C[C@H](c1ccnc(Nc2nc3ccc(-c4cc(N(C)C)ncn4)cc3[nH]2)c1)N1CCN(C(=O)CC(F)(F)F)CC1	cell-free assay	competition with immobilised ligand	0.1 µM	51
O=C(c1ccc(Nc2ncc(Cl)c(-c3ccc(Cl)s3)n2)cc1)N1CCC(N2CCCC2)CC1	binding	competition with immobilised ligand	1 µM	12
CNC(=O)[C@@H]1CC[C@@H](n2c(-c3ccc4cnccc4c3)nc3ccc(C(=O)NCc4cccc(C(N)=O)c4)cc32)C1	binding	competition with immobilised ligand	1 µM	82
O=C(Nc1c[nH]nc1C(=O)NC1CCNCC1)c1cc(F)cc(F)c1	binding	competition with immobilised ligand	1 µM	100
N[C@H]1CCN(c2nccc(-c3cnn4ncccc34)n2)C1	binding		1 µM	100
COCCOc1nc(-c2ccc(Cl)nc2)nc2c1CN(C(=O)c1ncn3ccccc13)CC2	cell-free assay	competition with immobilised ligand	0.1 µM	92
CC1CCCN1c1nccc(-c2cnn3ncccc23)n1 (stereo not shown)	binding		1 µM	100
c1cncc(-c2cccc(Nc3nccc(NC4CCCCC4)n3)c2)c1	binding	competition with immobilised ligand	10 µM	39
CN(C)c1nccc(-c2cnc3ncccn23)n1	binding		1 µM	100
FC(F)(F)c1ccc2c(c1)nc(-c1cccnc1)n2C1CC1	cell-free assay	competition with immobilised ligand	1 µM	93
Cc1cnc(Nc2ccc(C(=O)N3CCC(N4CCCC4)CC3)cc2)nc1-c1cc2ccccc2s1	binding	competition with immobilised ligand	1 µM	22
CNC(=O)Nc1ccc2c(c1)[C@@]1(CC2)OC(=O)N(CC(=O)N(Cc2ccc(F)cc2)[C@@H](C)C(F)(F)F)C1=O	cell-free assay	competition with immobilised ligand	1 µM	90
CN(C)c1nccc(-c2cnn3ncccc23)n1	binding		1 µM	100
